The values that follow come from PubChem BioAssay.

Active and inactive are the calls of the source.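 The calls were made as follows, unless noted: active = viability at or below 10% of carrier control in both of two separate runs; inconclusive = viability at or below 10% in only one of the two runs; inactive = the rest.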

Assay [1] can be described thus: Her2 expression decrease, cell viability multiplex – SKBR3 breast tumor cells, AlphaScreen, ATP viability, primary screen (AID 461;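 active = Her2 level under about 52% in both replicate screens, with viability over 70% of control, limit read from the data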;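 as to Her2 level: lower value means less Her2 protein in the cells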;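 as to viability: percent of carrier control wells set as 100% viability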). The following applies: SKBR3 Her2 protein level, 18-24 h, measured here: SKBR3 viability, ATP luminescence, at 10 µM.
In assay [2] the target is Receptor tyrosine-protein kinase erbB-2 (Homo sapiens) (UniProt P04626). The assay is described as above. The note with it: 18-24 h, at 10 µM, stronger effect = lower value.
Sequence of Receptor tyrosine-protein kinase erbB-2 (Homo sapiens) (P04626 whole entry, looked up): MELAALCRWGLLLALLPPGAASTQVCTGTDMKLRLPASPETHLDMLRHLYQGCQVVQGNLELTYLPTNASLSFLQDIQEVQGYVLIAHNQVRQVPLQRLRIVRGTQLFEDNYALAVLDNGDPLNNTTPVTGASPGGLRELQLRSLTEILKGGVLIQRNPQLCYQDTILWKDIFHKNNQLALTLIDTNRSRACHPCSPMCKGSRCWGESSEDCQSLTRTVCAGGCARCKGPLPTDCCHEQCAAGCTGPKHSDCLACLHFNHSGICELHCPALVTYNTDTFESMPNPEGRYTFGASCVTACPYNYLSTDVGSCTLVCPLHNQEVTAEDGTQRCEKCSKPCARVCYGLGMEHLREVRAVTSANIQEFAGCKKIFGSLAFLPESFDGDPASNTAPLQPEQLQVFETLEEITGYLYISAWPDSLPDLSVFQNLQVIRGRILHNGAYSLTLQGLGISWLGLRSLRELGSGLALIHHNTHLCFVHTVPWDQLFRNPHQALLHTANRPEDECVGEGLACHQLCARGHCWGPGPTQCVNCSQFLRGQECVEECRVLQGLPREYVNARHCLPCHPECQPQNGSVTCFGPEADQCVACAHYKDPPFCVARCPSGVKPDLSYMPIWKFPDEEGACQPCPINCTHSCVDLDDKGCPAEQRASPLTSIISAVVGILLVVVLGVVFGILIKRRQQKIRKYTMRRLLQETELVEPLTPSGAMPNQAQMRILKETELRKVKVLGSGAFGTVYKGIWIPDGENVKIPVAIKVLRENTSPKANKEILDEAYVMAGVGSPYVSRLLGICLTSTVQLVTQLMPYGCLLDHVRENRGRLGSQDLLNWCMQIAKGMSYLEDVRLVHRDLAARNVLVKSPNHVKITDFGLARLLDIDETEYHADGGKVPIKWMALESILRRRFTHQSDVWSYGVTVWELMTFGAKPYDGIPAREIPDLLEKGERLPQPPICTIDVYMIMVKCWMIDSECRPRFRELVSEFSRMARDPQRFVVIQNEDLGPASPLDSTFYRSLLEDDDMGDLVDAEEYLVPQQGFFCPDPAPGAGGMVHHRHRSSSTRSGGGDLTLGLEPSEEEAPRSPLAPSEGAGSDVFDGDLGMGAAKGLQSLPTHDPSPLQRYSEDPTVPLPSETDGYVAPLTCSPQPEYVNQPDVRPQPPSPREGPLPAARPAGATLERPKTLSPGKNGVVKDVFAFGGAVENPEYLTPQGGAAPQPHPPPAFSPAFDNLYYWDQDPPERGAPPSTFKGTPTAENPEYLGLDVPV
Assay [3] can be described thus: reduced viability of SK-BR-3 breast cancer cells – cell-based, 24 h, human, pilot screen (AID 572).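 Also: compound exposure lasted between 18 and 24 h rather than exactly 24 h; 100% = carrier-treated control wells.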 The note with it: SK-BR-3 viability, CellTiter-Glo luminescence, at 10 µM, stronger effect = lower value. A general note: Cellular ATP, detected with luciferase, serves as a proxy for viable cell number.
A short description of assay [4]: HUVEC growth inhibition – cell-based, human, primary screen (AID 575;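 active = viability at or below 30% in both replicate assays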;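 also: 100% = median of untreated cell wells with 0.1% DMSO on each plate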). The following applies: HUVEC proliferation, CellTiter-Glo luminescence, 72 h; at 10 µM; stronger effect = lower value. The method in brief: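 Material: primary human umbilical vein endothelial cells / Schedule: 72 h exposure, 37 °C, 5% CO2, 30 min RT equilibration / Signal: ATP-based CellTiter-Glo luminescent read / Read-out basis: percent of median DMSO-control luminescence / Control set: 32 DMSO-only cell-control wells (high), 32 MePR drug-control wells (low) per plate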

Assay [5] can be described thus: H69AR cell proliferation blockers – human, duplicate replicates, primary screen (AID 580;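 active = viability at or under a set limit in both replicates, limit being median viability minus 3 SD, cut at about 48% in these data, passing the limit was not always enough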;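 also: 100% = mean luminescence of untreated wells and 0% = no signal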). The note with it: H69AR lung tumor cells viability, ATP luminescence, 72 h; at 10 µM; stronger effect = lower value.
Assay [6] is described as follows: MRP1 drug-resistance reversers in H69AR cells – cell-based, doxorubicin co-treatment, pilot screen (AID 601;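 active = viability loss from added drug above about 55%, and viability with drug at most 40%, in both replicates, limit read from the data, passing the limit was not always enough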). The following applies: CellTiter-Glo, 72 h, at 10 µM; for differential viability (reversal): stronger effect = higher value.
Assay [7] is described as follows: yeast transport mutant growth inhibition pilot in 384-well plates, post-Golgi transport modulator project (AID 636; in the data active = inhibition above about 31%). The note with it: absorbance 615 nm, about 18 h, stronger effect = higher value.
A short description of assay [8]: growth suppression of yeast trafficking mutant, preliminary HTS, modulators of trafficking downstream of Golgi apparatus project, 1536-format plate, OD 615 nm (AID 637; in the data active = inhibition above about 30%). The following applies: yeast transport mutant growth, absorbance 615 nm, 18 h; stronger effect = higher value.
[9] abbreviates: H69AR cells + 2 uM doxorubicin, measured here: viability with 2 uM doxorubicin, stronger effect = lower value.
[10] abbreviates: H69AR cells, compound alone cytotoxicity.

In the case of `CC1=C(C#N)C(c2ccoc2)C(C(=O)OCc2ccccc2)=C(N)S1` (stereo not given), the viability (as a rule, a read-out of living cells in per cent, often relative to untreated cells) is 100% in assay [1]; 100% (inactive) in assay [3]; 99.5% (inactive) in assay [4]; 91.6% (inactive) in assay [5]; 92.4% in assay [6] (setting [9]); 91.6% in assay [6] (setting [10]). Further, in assay [2], the Her2 level is 88% (inactive). Also, the differential viability (reversal) in assay [6] (H69AR cells + 2 uM doxorubicin) was -0.82% (inactive). The inhibition (as a rule, the relative decrease from the control value, in per cent) in assay [7] was -3.95% (inactive); in assay [8], 0% (inactive).

In the case of `COc1ccccc1Cn1nnc2c(=O)[nH]c(C3CCN(C(=O)c4ccccc4Cl)CC3)nc21`, the viability in assay [1] is 93%; in assay [3], 93% (inactive); in assay [4], 102% (inactive); in assay [5] it was 82.2% (inactive); in assay [6] (setting [9]) it was 28.1%; in assay [6] (setting [10]), 82.2%. Besides, in assay [2], the Her2 level was 95.5% (inactive). In addition, the differential viability (reversal) in assay [6] (H69AR cells + 2 uM doxorubicin) is 54.1% (inactive). For the same compound, the inhibition in assay [7] was -3.64% (inactive); in assay [8], 0.48% (inactive).

Consider `Cn1c(SCC(=O)N2CCOCC2)nnc1-c1cccc(NC(=O)c2ccccc2F)c1`, for which the viability in assay [1] was 102%; in assay [3], 102% (inactive); in assay [4] it was 94% (inactive); in assay [5], 91.5% (inactive); in assay [6] (setting [9]) it was 80.1%; in assay [6] (setting [10]), 91.5%. The Her2 level in assay [2] was 82.5% (inactive). Moreover, the differential viability (reversal) in assay [6] (H69AR cells + 2 uM doxorubicin) is 11.4% (inactive). Further, the inhibition in assay [7] is -0.92% (inactive); in assay [8], 3.06% (inactive).

For `CCOc1ccc(NC(=O)CSc2nnnn2CC(=O)O)cc1`, the viability in assay [1] was 104%; in assay [3], 104% (inactive); in assay [4], 96% (inactive); in assay [5] it was 95.7% (inactive); in assay [6] (setting [9]), 99.8%; in assay [6] (setting [10]), 95.7%. Also, in assay [2], the Her2 level is 98% (inactive). Besides, the differential viability (reversal) in assay [6] (H69AR cells + 2 uM doxorubicin) was -4.13% (inactive). The inhibition in assay [7] is -3.16% (inactive); in assay [8], -5.65% (inactive).

For `O=C(CN1CCN(C(=O)c2ccccc2)CC1)Nc1ncc(Br)cc1Br`, the viability is 76.5% in assay [1]; 76.5% (inactive) in assay [3]; 92.2% (inactive) in assay [4]; 77.9% (inactive) in assay [5]; 84.8% in assay [6] (setting [9]); 77.9% in assay [6] (setting [10]). Moreover, the Her2 level in assay [2] was 100% (inactive). Moreover, the differential viability (reversal) in assay [6] (H69AR cells + 2 uM doxorubicin) is -6.92% (inactive). The inhibition in assay [7] was -2.4% (inactive); in assay [8] it was -5.74% (inactive).

Consider `CSc1cccc(NC(=O)C2CCCN2S(=O)(=O)c2ccc3c(c2)CCC(=O)N3)c1` (stereo not given), for which the viability in assay [1] is 93%; in assay [3], 93% (inactive); in assay [4], 94.7% (inactive); in assay [5], 89% (inactive); in assay [6] (setting [9]), 88.6%; in assay [6] (setting [10]), 89%. Further, the Her2 level in assay [2] is 93.5% (inactive). Also, the differential viability (reversal) in assay [6] (H69AR cells + 2 uM doxorubicin) was 0.435% (inactive). Besides, the inhibition in assay [7] is -4.21% (inactive); in assay [8], -8.73% (inactive).

On to `CCOc1cccc(OCCOCCN2CCCC2)c1`, for which the viability was 107% in assay [1]; 107% (inactive) in assay [3]; 91.3% (inactive) in assay [4]; 89.4% (inactive) in assay [5]; 90.5% in assay [6] (setting [9]); 89.4% in assay [6] (setting [10]). In addition, in assay [2], the Her2 level is 89% (inactive). The differential viability (reversal) in assay [6] (H69AR cells + 2 uM doxorubicin) was -1.11% (inactive). In addition, the inhibition was -6.22% (inactive) in assay [7] and -3.17% (inactive) in assay [8].

As to `CCCCOCCCNC(=O)c1ccccc1OCC`, the viability was 89% in assay [1]; 89% (inactive) in assay [3]; 108% (inactive) in assay [4]; 87.8% (inactive) in assay [5]; 78.2% in assay [6] (setting [9]); 87.8% in assay [6] (setting [10]). Also, the Her2 level in assay [2] was 88.5% (inactive). The differential viability (reversal) in assay [6] (H69AR cells + 2 uM doxorubicin) was 9.53% (inactive). The inhibition in assay [7] was -3.72% (inactive); in assay [8], -4.67% (inactive).

`Cc1nnc2ccc(N3CCN(c4cccc(C(F)(F)F)c4)CC3)nn12`: the viability in assay [1] was 97.5%; in assay [3], 97.5% (inactive); in assay [4] it was 75% (inactive); in assay [5], 80.3% (inactive); in assay [6] (setting [9]) it was 61.6%; in assay [6] (setting [10]), 80.3%. Moreover, the Her2 level in assay [2] was 77.5% (inactive). In addition, the differential viability (reversal) in assay [6] (H69AR cells + 2 uM doxorubicin) was 18.7% (inactive). Also, the inhibition in assay [7] is -0.53% (inactive); in assay [8] it was -1.15% (inactive).

Turning to `COc1ccc(N=c2scc(-c3ccc(S(=O)(=O)N4CCOCC4)cc3)n2CCCO)cc1`, the viability is 85.5% in assay [1]; 85.5% (inactive) in assay [3]; 96.4% (inactive) in assay [4]; 72.8% (inactive) in assay [5]; 35.6% in assay [6] (setting [9]); 72.8% in assay [6] (setting [10]). In assay [2], the Her2 level was 80.5% (inactive). For the same compound, in assay [6] (H69AR cells + 2 uM doxorubicin), the differential viability (reversal) is 37.2% (inactive). The inhibition in assay [7] was 1.67% (inactive); in assay [8] it was -8.5% (inactive).

Regarding `O=C(NCc1cccs1)c1cc2c(s1)CCCC2`, the viability in assay [1] was 92.5%; in assay [3] it was 92.5% (inactive); in assay [4] it was 85.8% (inactive); in assay [5] it was 97.6% (inactive); in assay [6] (setting [9]), 92.2%; in assay [6] (setting [10]), 97.6%. Also, the Her2 level in assay [2] is 102% (inactive). Also, the differential viability (reversal) in assay [6] (H69AR cells + 2 uM doxorubicin) is 5.47% (inactive). The inhibition in assay [7] is 0.65% (inactive); in assay [8], 2.13% (inactive).

As to `O=C(Nc1ccc(CN2CCCCC2)cc1)c1ccc2c(c1)OCO2`, the viability is 80.5% in assay [1]; 80.5% (inactive) in assay [3]; 98.8% (inactive) in assay [4]; 91.6% (inactive) in assay [5]; 79.7% in assay [6] (setting [9]); 91.6% in assay [6] (setting [10]). The Her2 level in assay [2] is 75% (inactive). The differential viability (reversal) in assay [6] (H69AR cells + 2 uM doxorubicin) was 11.9% (inactive). Further, the inhibition is -2.5% (inactive) in assay [7] and -4.44% (inactive) in assay [8].

Consider `CCOC(=O)c1ccc(NC(=O)COc2ccc(-n3cnnn3)cc2)cc1`, for which the viability in assay [1] was 124%; in assay [3] it was 124% (inactive); in assay [4] it was 96.8% (inactive); in assay [5], 89% (inactive); in assay [6] (setting [9]), 87.2%; in assay [6] (setting [10]), 89%. Moreover, the Her2 level in assay [2] was 95% (inactive). The differential viability (reversal) in assay [6] (H69AR cells + 2 uM doxorubicin) is 1.81% (inactive). For the same compound, the figures for the inhibition in assay [7] and in assay [8] were -4.13% (inactive) and -1.43% (inactive), respectively.

`Cc1nc2ccccn2c1C(=O)NCCCN1CCOCC1`: the viability is 91.5% in assay [1]; 91.5% (inactive) in assay [3]; 109% (inactive) in assay [4]; 102% (inactive) in assay [5]; 96.4% in assay [6] (setting [9]); 102% in assay [6] (setting [10]). Further, the Her2 level in assay [2] was 94.5% (inactive). In addition, the differential viability (reversal) in assay [6] (H69AR cells + 2 uM doxorubicin) was 5.8% (inactive). Further, the inhibition in assay [7] is -0.27% (inactive); in assay [8], 4.59% (inactive).

As to `Cn1nc(C(=O)N2CCOCC2)c2ccccc2c1=O`, the viability was 93% in assay [1]; 93% (inactive) in assay [3]; 88.9% (inactive) in assay [4]; 89.3% (inactive) in assay [5]; 83.4% in assay [6] (setting [9]); 89.3% in assay [6] (setting [10]). Further, in assay [2], the Her2 level is 114% (inactive). In addition, the differential viability (reversal) in assay [6] (H69AR cells + 2 uM doxorubicin) was 5.89% (inactive). Also, the inhibition in assay [7] is -1.3% (inactive); in assay [8], 0.67% (inactive).
